From ChEMBL document CHEMBL1140348, “5'-Homoneplanocin A inhibits hepatitis B and hepatitis C” (J Med Chem, 2005)

Columns and labels:
Hepatitis B virus [1] = assay: (§1) Effective concentrations at which […] depression of extracellular virion DNA (HBV) was observed in 2.2.15 Cells; assay type: functional; conditions: HepG2 2.2.15
Summary of the method: (§2)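 Confluent 2.2.15 cells in RPMI1640 with 2% FBS got nine daily doses, with medium and compound refreshed daily; six cultures per concentration on two plates. HBV DNA was quantified by blot hybridization 24 h after the last dose. EC50 and EC90 are the 2-fold and 10-fold depression versus untreated cultures, from linear regression over two to four experiments.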

Hepatitis B virus [2] = assay: as §1; assay type: functional, organism-based; conditions: HepG2 2.2.15
Summary of the method: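 Confluent 2.2.15 cells in RPMI1640 with 2% FBS, given nine consecutive daily doses with daily medium change, six cultures per concentration on two plates. HBV DNA measured by quantitative blot hybridization 24 h after last dose. EC is the concentration giving 2-fold (EC50) or 10-fold (EC90) depression vs untreated, by linear regression, 2–4 experiments.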

[3] = Cytotoxic concentration against HCV replication in AVA5 cell culture; assay type: cell-based; conditions: AVA5 cells
Summary of the method: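 AVA5 replicon cells given compound daily for 3 days, without G418. Neutral red uptake (A510) read 24 h after last treatment. CC50 is the concentration giving 2-fold lower dye uptake vs untreated cultures, by linear regression on combined data from all treated cultures.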

Hepatitis C virus [4] = assay: Effective concentrations at which 2-fold depression of HCV RNA was observed in AVA5 cells (Huh 7 cells with subgenomic HCV replicon BB7); assay type: functional, organism-based, Hepacivirus hominis
Summary of the method: (§3)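 AVA5 cells (Huh7 carrying subgenomic HCV replicon BB7), grown 3 days with G418, then treated without G418 for 3 consecutive days while rapidly dividing, 3 cultures per concentration, fresh compound daily. HCV RNA measured by quantitative blot hybridization 24 h after last dose. EC50 is the concentration giving 2-fold HCV RNA depression vs untreated, by linear regression on all treated cultures.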

Hepatitis C virus [5] = assay: Effective concentrations at which 10-fold depression of HCV RNA was observed in AVA5 cells (Huh 7 cells with subgenomic HCV replicon BB7I; assay type: functional, Hepacivirus hominis
Summary of the method: as §3, with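 “EC90” for “EC50”, “10-fold” for “2-fold”, “regression.” for “regression on all treated cultures.”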

Hepatitis B virus [6] = assay: Selectivity index of intracellular intermediates as the ratio of CC50 and EC90; assay type: functional
Summary of the method: (§4)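 The 2.2.15 HBV assay used nine daily doses. HBV DNA was measured by blot hybridization and toxicity by neutral red uptake, both 24 h after the last dose. The index is CC50/EC90, where EC90 is the 10-fold HBV DNA depression and CC50 the 2-fold dye-uptake depression versus untreated cultures.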

Hepatitis B virus [7] = assay: Selectivity index of virion as the ratio of CC50 and EC90; assay type: functional; summary of the method: as §4
Hepatitis B virus [8] = assay: Effective concentrations at which 10-fold depression of intracellular intermediates of HBV DNA was observed in 2.2.15 Cells; assay type: functional; conditions: HepG2 2.2.15; summary of the method: as §2
Hepatitis B virus [9] = assay: Cytotoxic concentration against […] replication in 2.2.15 cell culture; assay type: functional; conditions: HepG2 2.2.15
Hepatitis C virus [10] = assay: Selectivity index as the ratio of CC50 and EC50; assay type: functional, Hepacivirus hominis
Summary of the method: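 AVA5 cells (Huh7 carrying the BB7 subgenomic HCV replicon) were grown 3 days with G418, which was then withdrawn. Rapidly dividing cultures, three per concentration, were treated for 3 consecutive days with daily medium renewal. HCV RNA was measured by blot hybridization 24 h after the last dose, with neutral red uptake for toxicity. SI is CC50/EC50, each at 2-fold depression versus untreated cultures.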

[11] = Cytotoxic concentration against HBV replication in 2.2.15 cell culture; assay type: cell-based, HepG2 2.2.15; conditions: hepatitis b virus, 2.2.15 cells
Summary of the method: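 Confluent 2.2.15 cells in RPMI1640 with 2% FBS received nine consecutive daily doses, with medium and compound renewed daily. Toxicity was read 24 h after the last dose as neutral red uptake (A510), with three cultures per concentration on plates seeded in parallel from the same cell stock. CC50 is the 2-fold depression of dye uptake versus untreated cultures, from linear regression.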

Row | Compound | EC90 (Hepatitis B virus [1]) [µM] | EC50 (Hepatitis B virus [2]) [µM] | CC50 [3] [µM] | EC50 (Hepatitis C virus [4]) [µM] | EC90 (Hepatitis C virus [5]) [µM] | SI (Hepatitis B virus [6]) | SI (Hepatitis B virus [7]) | EC90 (Hepatitis B virus [8]) [µM] | CC50 (Hepatitis B virus [9]) [µM] | SI (Hepatitis C virus [10]) | CC50 [11] [µM]
1 | Nc1ncnc2c1ncn2[C@@H]1C=C(CCO)[C@@H](O)[C@H]1O | 7.7 | 0.53 | 216 | 7.3 | 31 | 45 | 158 | 27 | 1210 | 30 | –
2 | Nc1ccn([C@@H]2CS[C@H](CO)O2)c(=O)n1 (single isomer, unassigned) [LAMIVUDINE] | 0.17 | 0.06 | – | – | – | 3877 | 11630 | 0.69 | – | – | 2680
3 | NC(=O)c1ncn([C@@H]2O[C@H](CO)[C@@H](O)[C@H]2O)n1 [RIBAVIRIN] | – | – | 71 | > 100 | > 100 | – | – | – | – | – | –
